{"data": "Measured values of several laboratories", "target": "Serine/threonine-protein kinase VRK2 (VRK2, Homo sapiens, UniProt Q86Y07)", "note": "Lines come from different studies, so protocols differ."}
{"Structure (SMILES)": "CN(C)c1ncc(F)c(-c2cnn3ncccc23)n1", "test": "binding", "conditions": "1 µM", "remaining binding [%]": 100}
{"Structure (SMILES)": "Cc1c(NC(=O)c2cc(C(N)=O)nc3cc(F)ccc23)c(C(F)(F)F)nn1Cc1ccc(C(C)(C)C)cc1", "test": "cell-free assay, competition with immobilised ligand", "conditions": "1 µM", "remaining binding [%]": 95}
{"Structure (SMILES)": "Cc1cnc(Nc2ccc(C(=O)N3CCC(N4CCCC4)CC3)cc2)nc1-c1cc2ccccc2s1", "test": "binding, competition with immobilised ligand", "conditions": "1 µM", "remaining binding [%]": 81}
{"Structure (SMILES)": "COc1cnc(Nc2cccc(S(N)(=O)=O)c2)nc1N1CCN(c2ccccc2)C(=O)C1", "test": "binding, competition with immobilised ligand", "conditions": "1 µM", "remaining binding [%]": 89}
{"Structure (SMILES)": "c1cncc(-c2cccc(Nc3nccc(NC4CCCCC4)n3)c2)c1", "test": "binding, competition with immobilised ligand", "conditions": "10 µM", "remaining binding [%]": 82}
{"Structure (SMILES)": "C[C@@H]1CCN(c2nccc(-c3cnn4ncccc34)n2)C1", "test": "binding", "conditions": "1 µM", "remaining binding [%]": 82}
{"Structure (SMILES)": "CCN1CCN(Cc2ccc(C(=O)Nc3ccc(C)c(Oc4ccc5c(c4)CC(=O)N5)c3)cc2C(F)(F)F)CC1", "test": "binding, competition with immobilised ligand", "conditions": "1 µM", "remaining binding [%]": 100}
{"Structure (SMILES)": "N[C@@H]1CCN(c2nccc(-c3cnn4ncccc34)n2)C1", "test": "binding", "conditions": "1 µM", "remaining binding [%]": 100}
{"Structure (SMILES)": "C[C@H](c1ccnc(Nc2nc3ccc(-c4cc(N(C)C)ncn4)cc3[nH]2)c1)N1CCN(C(=O)CC(F)(F)F)CC1", "test": "cell-free assay, competition with immobilised ligand", "conditions": "0.1 µM", "remaining binding [%]": 94}
{"Structure (SMILES)": "CN(C)c1nccc(-c2cnc3ncccn23)n1", "test": "binding", "conditions": "1 µM", "remaining binding [%]": 64}
{"Structure (SMILES)": "O=C(NCCCC1CCCCC1)c1ccc(CNC(=O)c2cnn(-c3ccccc3)c2C(F)(F)F)cc1", "test": "cell-free assay, competition with immobilised ligand", "conditions": "0.1 µM", "remaining binding [%]": 100}
{"Structure (SMILES)": "C[C@@H](c1ccc(-n2cnc3c(N)ncnc32)cc1)N1CCc2nn(C)c(Cc3ccccc3)c2C1=O", "test": "binding, competition with immobilised ligand", "conditions": "0.1 µM", "remaining binding [%]": 47}
{"Structure (SMILES)": "O=C(c1ccc(Nc2ncc(Cl)c(-c3ccc(Cl)s3)n2)cc1)N1CCC(N2CCCC2)CC1", "test": "binding, competition with immobilised ligand", "conditions": "1 µM", "remaining binding [%]": 56}
{"Structure (SMILES)": "CC1CCCN1c1nccc(-c2cnn3ncccc23)n1 (centres unmarked)", "test": "binding", "conditions": "1 µM", "remaining binding [%]": 100}
{"Structure (SMILES)": "CCCCN(CCCC)C(=O)CN1C[C@@H](c2cc(OC)c3c(c2)OCO3)[C@H](C(=O)O)[C@H]1CC(C)(C)CCC", "test": "cell-free assay, competition with immobilised ligand", "conditions": "1 µM", "remaining binding [%]": 95.4}
{"Structure (SMILES)": "CN(c1nccc(-c2cnn3ncccc23)n1)C1CC1", "test": "binding", "conditions": "1 µM", "remaining binding [%]": 100}
{"Structure (SMILES)": "O=C(NCC1CCOCC1)c1n[nH]cc1NC(=O)c1c(F)cccc1F", "test": "binding, competition with immobilised ligand", "conditions": "1 µM", "remaining binding [%]": 100}
{"Structure (SMILES)": "CNC(=O)Nc1ccc2c(c1)[C@@]1(CC2)OC(=O)N(CC(=O)N(Cc2ccc(F)cc2)[C@@H](C)C(F)(F)F)C1=O", "test": "cell-free assay, competition with immobilised ligand", "conditions": "1 µM", "remaining binding [%]": 97}
{"Structure (SMILES)": "O=C(c1ccc(Nc2nccc(-c3cc4ccccc4s3)n2)cc1)N1CCC(N2CCCC2)CC1", "test": "binding, competition with immobilised ligand", "conditions": "1 µM", "remaining binding [%]": 35}
{"Structure (SMILES)": "O=C(N1CCS(=O)(=O)CC1)N1C[C@H](c2ccc(OC(F)(F)F)cc2)C[C@H](c2nc(C3CC3)no2)C1", "test": "cell-free assay, competition with immobilised ligand", "conditions": "1 µM", "remaining binding [%]": 90}
{"Structure (SMILES)": "Cc1cnn2ncc(-c3ccnc(N(C)C)n3)c2c1", "test": "binding", "conditions": "1 µM", "remaining binding [%]": 96}
{"Structure (SMILES)": "CC1=C(C#N)C(c2ccc3c(c2)c(NC(=O)c2ccccc2C)nn3C)C(C#N)=C(C)N1", "test": "cell-free assay, competition with immobilised ligand", "conditions": "1 µM", "remaining binding [%]": 72}
{"Structure (SMILES)": "Nc1ncc2c(n1)-c1c([nH]c3ccc(C#CC4CC4)cc13)CCCC2", "test": "binding, competition with immobilised ligand", "conditions": "1 µM", "remaining binding [%]": 100}
